Rows were chosen to be rich in hits. Some 3% of all compounds tested hit in one or more screens of this group.
GC-A act: GC-A (human) enzyme activation; AID 1671463; activation, % at 10 µM; actives 0.14% (n = 370,000); HEK293 GC-A cells, cGMP TR-FRET, EC30 ANP; 0% at EC30 ANP, 100% saturating ANP; P16066; in the data active = activation above about 40%
JMJD2C inh: human JMJD2C demethylase inhibition; AID 2099; GST-JMJD2C(1-420) H3K9me3 demethylation, DELFIA europium; actives 0.069% (n = 330,000); inhibition, % at 2.35 µM;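 active = more than half of a compound's replicate wells show inhibition beyond 50%, single wells judged on their own value; inconclusive = some, but no more than half, of replicates pass 50% inhibition; inactive = no replicate passes 50% inhibition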;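 note: signal counts dimethyl H3K9 product captured on neutravidin plate; 0% = median of DMSO wells and 100% = 0.3 times that DMSO median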
NPR2 activator: GC-B (human) receptor activation. P20594. HEK293-GC-B cells, CNP EC30, cGMP TR-FRET; 0% at EC30 CNP, 100% saturating CNP. activation, % at 10 µM. actives 0.11% (n = 370,000). AID 1920062;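 active = activation at 10 µM reaching about 35% in either raw or pattern-adjusted values, limit read from the data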
Lipid droplet: modulators of hepatic lipid droplet formation | inhibition, % at 6.5 µM | AML12 mouse hepatocytes, oleate lipid droplets, BODIPY imaging | AID 1656 | actives 0.4% (n = 240,000);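 active = lipid droplet intensity inhibited by at least 50%, with more than 500 cells counted; inconclusive = wells with under 300 cells, treated as cytotoxic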
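Assay system: AML12 mouse liver cells | Compound dosing: One dose, 6.5 µM compound | Read-out basis: Droplet intensity reduction, % inhibition | Measured by: Fluorescence imaging, 20x objective, two fields per well | Schedule: Overnight treatment with compound plus oleate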
aDG glyco up: increases alpha dystroglycan glycosylation; AID 624168; activation, % at 10 µM; actives 0.22% (n = 360,000); Pro5-aDG cells, alpha-DG glycosylation AlphaScreen (IIH6); 0% Pro5, 100% B10-LARGE cell signal;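 active = activation of at least 8% versus controls, or a plate z-score of at least 8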;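 note: Pro5 are CHO cells carrying HIG-tagged alpha-DG that lacks glycosylation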
NR3A LBD binder: modulates the human NR3A ligand-binding domain; NR3A LBD differential scanning fluorimetry, Tm shift; 0% = protein alone, 100% = glycine-bound protein; Tm shift relative to glycine control, % at 25 µM; actives 2.5% (n = 340,000); AID 1259313;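 active = melting temperature shift of at least 10% of the positive control shift, at one fixed dose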
* hit, by the source's call; ? = inconclusive; . = no result given.

SMILES	GC-A act	JMJD2C inh	NPR2 activator	Lipid droplet	aDG glyco up	NR3A LBD binder
CCN(CC)c1ncnc2c1cnn2Cc1ccc(C)cc1	27	1	38*	8	0	-2
Cc1onc(-c2ccccc2)c1C(=O)NCc1ccc(F)cc1	-3	-10	-3	.	0	11*
N#CCC(=O)Nc1ccc(C(=O)NCCc2c[nH]c3ccccc23)cc1	-1	12	-4	1	0	18*
O=C(Cn1nnc2ccccc2c1=O)NCCc1ccccc1	0	-9	8	7	0	18*
COC(=O)c1cc(NC(=S)NCc2ccc(Cl)cc2)cc(C(=O)OC)c1	-2	1	-2	1	0	25*
O=C(O)c1ccccc1NS(=O)(=O)c1ccc(N/N=C/c2ccc(O)c(O)c2)c([N+](=O)[O-])c1	2	.	1	.	0	16*
COc1ccc(-c2noc(CNS(=O)(=O)c3ccc(NC(C)=O)cc3)n2)cc1	0	-22	0	-6	0	1
O=[N+]([O-])c1ccc(COc2ccc(-c3[nH]ncc3-c3ccc(Cl)cc3)c(O)c2)cc1	0	15	0	-17	1	35*
COC(=O)c1ccc2nc(C3CCCCC3)c(Cc3ccccc3)n2c1	5	.	13	.	0	.
Cc1ccc(S(=O)(=O)N2CCN(CC(=O)N/N=C/c3ccc(C)o3)CC2)cc1	2	-4	4	-1	0	32*
COc1ccc(C(=O)N(C)[C@H]2C[C@H]3c4[nH]c5cccc(-c6ccccc6)c5c4CCN3C[C@H]2[C@H](C)O)cc1	11	.	5	.	.	.
CCOc1ccc(OCC)c(NC(=O)CN2CCN(c3cccc(C)c3C)CC2)c1	-7	-3	-3	-1	1	11*
Nc1cc(-c2ccc(Br)cc2)[nH]n1	5	0	-2	2	0	12*
CCOc1ccc(/C=C(\C(=O)O)c2ccc(S(=O)(=O)N3CCCCC3)s2)cc1OC	1	-6	-4	.	0	18*
CC(=O)Nc1ccc2nc(SCC(=O)Nc3ccc(N4CCOCC4)c(Cl)c3)sc2c1	2	0	0	.	0	25*
COc1ccc2[nH]c(C)c(CCNc3ccc(C(F)(F)F)cc3[N+](=O)[O-])c2c1	-8	-24	-8	3	0	19*
Cc1onc(-c2ccccc2)c1C(=O)NCC1CCN(C(=O)C(=O)c2cccs2)CC1	1	.	5	.	.	.
Cc1ccc(NC(=O)c2ccc(C)cc2)cc1	1	2	-8	.	0	-11
CCOc1ccc(/C=N/NC(=O)c2cc(-c3cccn3C)n[nH]2)cc1	-1	3	1	0	0	22*
Cc1nc2cc(C(=O)N3CCN(C(=O)C(Cl)Cl)CC3)ccc2n1C1CCCC1	3	.	-1	.	.	.
CCNc1nc(Nc2ccc(C)c(Cl)c2)c2cnn(C)c2n1	14	5	18	17	1	-2
Fc1ccc(N/N=C/c2ccncc2)c(F)c1	0	-9	0	-6	0	23*
CC(C)c1cc(C(C)C)c(S(=O)(=O)N2CCC(c3cn4ccccc4n3)CC2)c(C(C)C)c1	0	.	-9	.	.	.
CCOC(=O)N1CCN(C(=O)C2CCCN(S(=O)(=O)c3ccc(OCC)cc3)C2)CC1 (stereo not drawn)	-1	-7	-5	-5	0	13*
CN1CCCCC(NC(=O)c2cccs2)C1=O (stereo not drawn)	-1	.	0	.	.	.
SMILES	GC-A act	JMJD2C inh	NPR2 activator	Lipid droplet	aDG glyco up	NR3A LBD binder
CC(C)c1cc(C(=O)NNC(=S)NCc2ccco2)c(O)c(C(C)C)c1	1	-11	3	8	0	19*
O=C(O)CCCCCN1C(=O)/C(=C/c2cn(-c3ccccc3)nc2-c2cccs2)SC1=S	0	.	-13	.	0	20*
COC(=O)[C@]12C[C@H](CC(=O)N3CCSCC3)C(=O)N(Cc3cccc4ccccc34)C1=C[C@H](COCc1ccccc1)O[C@@H]2C	0	.	1	.	.	.
C=CCN1C(=O)[C@H](CC(=O)NCCCC)[C@@]2(C(=O)OCC)CCCC=C12	1	.	1	.	.	.
NS(=O)(=O)c1ccc(NC(=O)c2cc(-c3cc(Cl)ccc3O)n[nH]2)cc1	5	-3	-6	0	0	34*
COc1ccc(/C=C2\Cc3ccccc3C2=O)cc1OC	7	-12	-1	0	0	13*
CCn1c(SCC(=O)Nc2ccc(C(C)=O)cc2)nc2c([nH]c3ccccc32)c1=O	-1	1	2	4	0	14*
Cc1ccc(S(=O)(=O)Nc2ccccc2CNc2ccc(Br)cn2)cc1	-19	3	-14	-121	0	14*
COC(=O)C[C@H]1C[C@@H]2c3cc(NC(=O)NC4CCCC4)ccc3O[C@@H]2[C@@H](CO)O1	0	.	0	.	0	.
CCOc1ccccc1Nc1nnc(SCC(=O)NC(=O)c2cccn2C)s1	-4	8	-1	-1	0	5
COc1ccc(OCc2cc(=O)c3ccc4c(c3o2)C=CC(C)(C)O4)cc1OC	5	12	-6	.	0	0
O=C(Nc1nc2c(s1)CCCC2)c1ccc(Br)o1	-5	-3	-11	.	0	11*
C[C@H](CO)N1C[C@H](C)[C@@H](CN(C)C(=O)Nc2ccccc2)Oc2c(NC(=O)Nc3ccccc3)cccc2C1=O	1	-8	-3	.	0	-13
O=C(CCCSCCCC(=O)NN=Cc1ccccc1)NN=Cc1ccccc1	0	.	-1	.	0	2
O=C(O)COc1ccccc1/C=N/NC(=O)CSc1nnc(SCc2ccc(Cl)cc2)s1	0	-4	4	-17	0	-2
CCOC(=O)c1csc(COc2ccccc2Cl)n1	9	1	-5	-30	0	0
Cn1cccc1-c1nc2ccc(NC(=O)c3ccco3)cc2[nH]1	8	-13	14	15	0	-4
O=[N+]([O-])c1cc(S(=O)(=O)N2CCCCCC2)ccc1F	8	6	48*	-9	0	-3
NC(=O)[C@@H]1CCCN1C(=O)[C@@H](Cc1ccccc1)NC(=O)[C@H]1O[C@@H](n2ccc(N)nc2=O)[C@H](O)[C@@H]1O	1	.	-7	.	.	.
Cc1ccc(-c2cc(C(F)(F)F)n3nc(C(=O)N4CCN5CCCC5C4)cc3n2)cc1 (stereo not drawn)	8	-10	7	-13	0	-2
CCOC(=O)c1ccc(Nc2ccc(-c3ccc(OC)c(OC)c3)nn2)cc1	-4	-3	2	.	0	26*
CCc1nc2ccc(C(=O)NCc3cccs3)cn2c1N(CCC(C)C)CCN(C)C	-1	.	-2	.	0	.
CCCC1CCC2(CCCN2CCOC(=S)Nc2ccccc2)CC1 (stereo not drawn)	1	.	-6	.	.	.
COc1ccc(S(=O)(=O)N2CCCCCC2)c2ccccc12	-2	.	-5	.	.	.

Source: PubChem BioAssay (several laboratories)
